Test results reported in ChEMBL document CHEMBL1139334, “Discovery of novel analgesic and anti-inflammatory 3-arylamine-imidazo[1,2-a]pyridine symbiotic prototypes” (Bioorg Med Chem, 2009).
Active and inactive are the calls of the source. No cut-off for these calls is given here.

Assays:
Rattus norvegicus [1] = experiment: Antiinflammatory activity in Wistar rat assessed as inhibition of carrageenan-induced paw edema at 100 umol/kg, po measured 3 hrs post carrageenan challenge; assay type: functional
Method in brief: (§1)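 Fasted Wistar rats of both sexes (150–200 g) were dosed orally with a suspension in 5% arabic gum in saline; controls received vehicle. After 1 h, 1% carrageenan (0.1 ml, […]) was injected subplantarly into the right hind paw and sterile saline into the left. Paw volumes were read by glass plethysmometer 3 h later. Edema is the carrageenan-minus-saline paw volume; results are % inhibition versus vehicle.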

[2] = target: T1, Prostaglandin G/H synthase 2 (Homo sapiens, UniProt P35354); experiment: Inhibition of PGHS2 in human whole blood assessed as inhibition of TXB2 production by radioimmunoassay; assay type: tissue-based
T1 sequence (P35354 whole entry): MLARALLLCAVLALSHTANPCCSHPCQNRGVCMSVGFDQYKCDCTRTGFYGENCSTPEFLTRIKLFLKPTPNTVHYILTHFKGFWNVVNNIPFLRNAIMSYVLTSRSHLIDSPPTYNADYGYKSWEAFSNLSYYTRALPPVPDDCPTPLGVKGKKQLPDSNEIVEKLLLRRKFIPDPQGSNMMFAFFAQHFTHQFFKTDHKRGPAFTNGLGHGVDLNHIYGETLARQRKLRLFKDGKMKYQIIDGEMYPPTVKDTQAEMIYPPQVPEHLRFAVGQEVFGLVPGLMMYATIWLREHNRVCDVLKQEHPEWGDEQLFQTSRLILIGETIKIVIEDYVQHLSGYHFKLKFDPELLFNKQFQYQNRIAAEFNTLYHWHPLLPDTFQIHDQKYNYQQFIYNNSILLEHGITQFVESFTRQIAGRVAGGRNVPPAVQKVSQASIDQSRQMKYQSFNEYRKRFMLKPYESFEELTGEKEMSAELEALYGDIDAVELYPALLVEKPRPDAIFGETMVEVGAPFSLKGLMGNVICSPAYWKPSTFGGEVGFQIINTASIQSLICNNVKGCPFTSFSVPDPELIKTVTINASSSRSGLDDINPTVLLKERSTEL

Rattus norvegicus [3] = experiment: Antihyperalgesic activity in Wistar rat assessed as inhibition of capsaicin-induced thermal hyperalgesia at 100 umol/kg, po; assay type: functional, organism-based
Method in brief: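 Fasted Wistar rats of both sexes (150–200 g) had basal and acclimatization withdrawal latencies recorded on a 52 °C hot plate. Compound was given orally 1 h before an intraplantar injection of 5% capsaicin in DMSO into the right hind paw. Right hind paw withdrawal latency was timed by chronometer at 2, 5, 10, 30 and 60 min post-challenge.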

Mus musculus [4] = experiment: Analgesic activity in Swiss mouse assessed as inhibition of acetic acid-induced abdominal constriction at 100 umol/kg, po administered 1 hr before acetic acid challenge; assay type: functional; conditions: Abdomen
Method in brief: (§2)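 Swiss mice (18–23 g) received compounds orally as a suspension in 5% arabic gum in saline; controls received an equal volume of vehicle. After 1 h, 0.6% acetic acid (0.1 ml/10 g) was given ip. Constrictions were counted for 20 min, starting 10 min after injection. Results are % inhibition versus vehicle; N = 7–10 per group; mean ± SEM; one-way ANOVA with Dunnett test.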

Rattus norvegicus [5] = experiment: Antiinflammatory activity in po dosed Wistar rat assessed as inhibition of carrageenan-induced paw edema measured 3 hrs post carrageenan challenge; assay type: functional; method in brief: as §1
Mus musculus [6] = experiment: Analgesic activity in po dosed Swiss mouse assessed as inhibition of acetic acid-induced abdominal constriction administered 1 hr before acetic acid challenge; assay type: functional; conditions: Abdomen; method in brief: as §2

Row | SMILES | inhibition in vivo at 100 µmol/kg (Rattus norvegicus [1]) [%] | IC50 [2] [µM] | Activity (Rattus norvegicus [3]) | inhibition in vivo at 100 µmol/kg (Mus musculus [4]) [%] | ED50 (Rattus norvegicus [5]) [µmol/kg] | ED50 (Mus musculus [6]) [µmol/kg]
1 | c1ccc(Nc2c(-c3ccccn3)nc3ccccn23)cc1 | 33.4 | 18.5 | Active | -3 |  | 
2 | CS(=O)(=O)c1ccc(-c2nc3ccccn3c2Nc2ccccc2)cc1 | 28.2 |  | inactive | 7.4 |  | 
3 | c1ccc(Nc2c(-c3ccccc3)nc3ccccn23)cc1 | 63.9 |  | Active | 10.8 | 14.5 | 
4 | c1ccc(Nc2c(-c3ccncc3)nc3ccccn23)cc1 | 49.9 |  | Active | 13 | 11.5 | 
5 | CS(=O)(=O)c1ccc(Nc2c(-c3ccncc3)nc3ccccn23)cc1 | 1.8 |  | Active | 33.6 |  | 
6 | COc1ccc(Nc2c(-c3ccc(S(C)(=O)=O)cc3)nc3ccccn23)cc1 | 41.7 | 2.8 | inactive | 53 | 8.7 | 22.7
7 | CS(=O)(=O)c1ccc(-c2nc3ccccn3c2Nc2ccccn2)cc1 | 17.2 |  | Active | 22.2 |  | 
8 | Cc1ccc(-c2cc(C(F)(F)F)nn2-c2ccc(S(N)(=O)=O)cc2)cc1 [CELECOXIB] | 30 |  |  | 46.1 | 87.7 | 247
9 | CS(=O)(=O)c1ccc(Nc2c(-c3ccccn3)nc3ccccn23)cc1 | 18.5 |  | Active | 33.7 |  | 
